# High-throughput results: PubChem, several laboratories
# GSTO1 counter – GSTO1 inhibition, counter-screen for RBBP9 inhibitors; P78417; recombinant GSTO1, activity-based probe fluorescence polarization; inhibition, % at 5.96 µM; actives 1.1% (n = 300,000);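 active = inhibition above the campaign mean inhibition plus 3 SD, cut at about 35% in these data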;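 also: 0% = GSTO1-1 with DMSO and 100% = wells lacking GSTO1-1 enzyme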
# PAD4 FP inh – PAD4 (human) enzyme inhibition | Q9UM07 | recombinant PAD4, RCA probe fluorescence polarization | inhibition, % at 6.36 µM | actives 0.41% (n = 330,000);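 active = percent inhibition above a cutoff equal to the mean of all tested compounds plus 3 SD, cut at about 15% in these data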;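 also: 0% = PAD4 with RCA probe and DMSO and 100% = probe without PAD4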
# Target sequence (Q9UM07 whole entry, looked up): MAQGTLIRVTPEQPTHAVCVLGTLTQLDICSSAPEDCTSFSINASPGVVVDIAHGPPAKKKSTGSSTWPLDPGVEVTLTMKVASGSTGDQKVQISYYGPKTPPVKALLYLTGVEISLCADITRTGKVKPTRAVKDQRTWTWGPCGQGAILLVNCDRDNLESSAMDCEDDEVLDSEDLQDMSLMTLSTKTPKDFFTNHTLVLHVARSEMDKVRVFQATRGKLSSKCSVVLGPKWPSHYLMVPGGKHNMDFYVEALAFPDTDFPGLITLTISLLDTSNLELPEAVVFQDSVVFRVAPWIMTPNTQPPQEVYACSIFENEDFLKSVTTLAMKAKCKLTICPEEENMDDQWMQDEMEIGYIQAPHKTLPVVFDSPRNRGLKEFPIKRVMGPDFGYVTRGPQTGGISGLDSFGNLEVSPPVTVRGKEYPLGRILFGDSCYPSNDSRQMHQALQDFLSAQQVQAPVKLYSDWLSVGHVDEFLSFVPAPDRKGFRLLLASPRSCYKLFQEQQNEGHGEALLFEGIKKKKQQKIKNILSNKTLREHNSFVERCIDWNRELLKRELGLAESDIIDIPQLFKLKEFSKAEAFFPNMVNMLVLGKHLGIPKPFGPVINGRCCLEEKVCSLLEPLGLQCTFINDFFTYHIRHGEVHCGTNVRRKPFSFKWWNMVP
# PP5 inh – blocks human protein phosphatase 5 activity | P53041 | purified PP5c, OMFP substrate fluorescence | actives 0.18% (n = 320,000) | inhibition, % at 6.7 µM;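 active = inhibition above the campaign's mean inhibition across all tested compounds plus 3 SD, cut at about 9.5% in these data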;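 also: 0% = DMSO only and 100% = 100 µM cantharidin control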
# Fh CTSL1 inh – cathepsin L1 inhibition, PFM18AAP counter-screen | actives 0.49% (n = 300,000) | recombinant F. hepatica cathepsin L1, Z-Leu-Arg-MCA fluorescence | inhibition, % at 5.96 µM | AID 1906;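 active = inhibition above the mean of all tested compounds plus 3 SD, set per screening campaign, cut at about 17% in these data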;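 also: 0% = plate median of test compound wells and 100% = 1 µM Z-Phe-Ala-diazomethylketone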
# Apaf-1 inh – human Apaf-1 inhibition; reconstituted apoptosome caspase-3 activity, DEVD-Rh110 fluorescence; inhibition, % at 20 µM; actives 0.71% (n = 330,000); AID 489030; active = inhibition of at least 40% at 20 µM;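 also: plate controls were DMSO wells for no effect and DEVD-CHO caspase inhibitor wells for full effect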
#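 Assay system – apoptosome proteins · Medium – Hepes buffer, pH 7.5 · Also added – cytochrome c with DEVD-Rh110 · Timing – 30 min compound preincubation, 50 min activation, room temperature · Detection – Rh110 fluorescence, excitation 480 nm, emission 540 nm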
# UCH37 DUB inh – human UCH37 deubiquitinating enzyme inhibition; actives 0.33% (n = 330,000); inhibition, % (concentration not given with the values); AID 588478; purified proteasome/UCH37, Ub-AMC cleavage fluorescence; Q9Y5K5;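 active = mean inhibition over replicate wells above about 20%, limit read from the data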;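 also: 0% = compound-free wells with enzyme and 100% = wells lacking proteasome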
#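 Signal – fluorescence, ex 355 nm, em 460 nm · System – Proteasome-bound UCH37 · Input – 0.15 nM proteasome as dispensed · Timing – 30 min preincubation with enzyme, 25 min cleavage at room temperature · Read-out basis – percent inhibition of cleavage signal versus uninhibited and no-proteasome wells · Medium – Tris-HCl pH 7.4 with ATP-MgCl2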
# Apaf-1 inh conf – Apaf-1 inhibition, single-dose confirmed. inhibition, % at 20 µM. reconstituted apoptosome, caspase-3 DEVD-Rh110 fluorescence. shares compounds with Apaf-1 inh. actives 25% (n = 1,800);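 active = mean inhibition of at least 40% at 20 µM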;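 also: plate controls were DMSO wells for no effect and DEVD-CHO caspase inhibitor control wells for full effect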
# Rh110 interf inh – Rh110 signal interference in Apaf-1 inhibitor counter-screen. shares compounds with Apaf-1 inh. AID 504615. 1,800 tested, under 10 active. Rh110 fluorescence interference, quenched caspase reaction. activation (fluorescence interference), % at 20 µM;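 active = signal rise of 40% or more at 20 µM, treated as a fluorescence artifact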
# Active calls of the source: *; · = no result given. Shown are actives, neighbours in structure and some others; about 2% of the full set was active somewhere.
SMILES,GSTO1 counter,PAD4 FP inh,PP5 inh,Fh CTSL1 inh,Apaf-1 inh,UCH37 DUB inh,Apaf-1 inh conf,Rh110 interf inh
O=C(COc1ccc2ccc(=O)oc2c1)Nc1ccc(N2CCCCC2)cc1,·,-3,2,·,47*,-165,14,9
NC1(C#Cc2ccc3oc(=O)c(-n4cc(-c5ccsc5)nn4)cc3c2)CCCCC1,·,2,-2,·,48*,2,14,7
O=C(NNC1=NS(=O)(=O)c2ccccc21)c1ccccc1,13,-3,1,8,-13,9,·,·
CC1(C)C(=O)N(c2ccccc2)C1c1ccccc1O (configuration not stated),1,0,2,-5,2,1,·,·
CC(=NNC(=O)c1cccc(S(=O)(=O)N2CCCC2)c1)c1ccc(F)cc1,·,·,·,·,·,1,·,·
Cc1nn(-c2ccccc2)c(N2CCCC2)c1C=Nn1cnc2scc(-c3ccccc3)c2c1=O,·,·,·,·,·,-62,·,·
Cc1ccc(-c2cc(C(=O)NCCCN3CCOCC3)c3ccc(Cl)c(C)c3n2)cc1,3,0,2,2,55*,-15,24,11
c1ccc2c(-c3ccc(OCCN4CCCCC4)cc3)c(-c3ccsc3)sc2c1,·,-5,·,·,59*,·,10,10
Cc1cc(NN=Cc2ccccc2F)nc(NCc2ccccc2)n1,·,·,·,·,·,4,·,·
CC=NN(c1ccccc1)c1ccccc1,·,·,·,·,·,3,·,·
Cc1ccc2c(c1)c1cccc3c1n2CCN3CCC(N)=O,29,-11,1,2,51*,-127,22,11
O=C(c1ccc(Cn2c(=O)[nH]c3ccccc3c2=O)cc1)N1CCN(c2ccc(Cl)cc2)CC1,-11,-3,3,0,41*,1,14,4
CC1(OC(=O)c2ccc(Cl)nc2)C(=O)C=C2C=C3CCCN3C=C2C1=O (configuration not stated),35*,-5,1,4,44*,5,40,6
COc1cc(/C=C2/C(=O)NN(c3ccc(F)cc3)C2=O)cc(Cl)c1O,6,-2,3,0,8,13,·,·
Cc1cc2cc(CNC(=S)Nc3ccc(OC(F)(F)F)cc3)ccc2n1C,3,-2,4,-2,59*,3,15,14
C#CCOCCOCCOCCNc1nc(N2CCN(C(=O)CCCCCCCCCCNC(=O)Cn3cc(C[C@@H](C)O)nn3)CC2)nc(N2CCN(C(=O)CCCCCCCCCCNC(=O)[C@@H](CCC(=O)O)n3cc(CCCCCN)nn3)CC2)n1,-5,0,0,3,52*,2,13,10
CC(C)(C)C1CCC(CN2C(Nc3ccccc3)=NC[C@@H]2Cc2ccccc2)CC1 (some centres not stated),·,5,·,·,75*,·,17,11
S=c1[nH]c2cc(Cl)c3cccnc3c2o1,16,-4,0,-1,46*,·,26,1
Cc1cc([N+](=O)[O-])c(-c2ccc(C=Nn3cnnc3)o2)cc1Cl,·,·,·,·,·,1,·,·
Nc1ccc2nc(-c3ccccc3)c(-c3ccccc3)nc2c1,17,-1,3,-3,65*,·,28,7
O=C(NN=Cc1ccc(O)cc1)c1csc2c1CCCC2,·,·,·,·,·,-1,·,·
CCOC(=O)c1nn(-c2ccccc2)c(=O)c2c(N)scc12,11,-1,4,2,56*,6,22,2
CCc1ccccc1NC(=O)CCNS(=O)(=O)c1cc(Br)cnc1N,5,2,2,3,49*,0,12,9
COc1ccc(CC2=C(O)c3ccccc3C(=O)C2=O)cc1,12,-4,4,0,8,8,·,·
O=[N+]([O-])c1ccccc1NN=C1CC2CC=CC12 (configuration not stated),·,·,·,·,·,2,·,·
